Assay results from PMC4443790 (Neuron, 2015).
“Also recorded” adds a separate entry of the source.

Tests used:
[1] = test system: NMDAR currents in hippocampal CA1 pyramidal cells; experiment: Whole-cell recordings of NMDA-evoked currents/responses in CA1 pyramidal cells; set-up: species or system rat; conditions: for effect on NMDA-evoked currents when added alone / effect on NMDAR currents in the presence of 3 μM DHPG: 5PAM523 20 μM, VU0409551 10 μM
rats [2] = experiment: Behavioral convulsions, modified Racine scale; assay type: in vivo; conditions: rat
[3] = test system: hippocampal Schaffer collateral-CA1 (SC-CA1) synapse; experiment: DHPG-induced LTD, fEPSP recordings at hippocampal SC-CA1 synapse; set-up: species or system rat; conditions: for fEPSP slope, % of baseline: measured 55 min after washout
[4] = target: mGlu5 in rat cortical astrocytes (Rattus norvegicus, UniProt P31424); experiment: Glutamate-induced calcium mobilization in cultured rat cortical astrocytes; assay type: cell-based
rats [5] = experiment: Amphetamine-induced hyperlocomotion; assay type: in vivo, rat
[6] = test system: hippocampal SC-CA1 synapse; experiment: Theta burst stimulation-induced LTP at the SC-CA1 synapse; set-up: species or system rat; conditions: 1 μM VU0092273 for 20 min then threshold TBS, 35 min after stimulation
Outline: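 Threshold LTP was induced with one theta-burst train: nine bursts of four pulses at 100 Hz, 230 ms interburst interval. fEPSP slope was quantified 35 min after TBS.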

[7] = In vitro fraction unbound in rat brain; assay type: in vitro ADME
rats [8] = experiment: Amphetamine-induced disruption of prepulse inhibition; assay type: in vivo; conditions: rat, 56.6 and 100 mg/kg, 30 min pretreatment
male Lister-hooded rats = experiment: Delayed non-matching to position; assay type: in vivo; conditions: Lister-hooded rat, 10-60 mg/kg
Outline: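 Male Lister-hooded rats (350-450 g), trained to stable accurate performance, received vehicle or test compound (10-60 mg/kg) 60 min before testing. Delays were 1, 10, 20 and 30 sec, with 15 trials each (60 total) and a 45 min maximum per session. Read-outs were proportion of correct responses per delay and trials initiated.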

rat mGlu5 [9] = target: T1, rat mGlu5 (Rattus norvegicus, UniProt P31424); experiment: mGlu5-mediated ERK1/2 phosphorylation; assay type: cell-based
Outline: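 HEK293A cells stably expressing rat mGlu5 were used. Phosphorylated ERK1/2 was measured with an ALPHAScreen-based ERK Surefire assay, both with glutamate added and without added glutamate.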

[10] = test system: NMDAR-fEPSP at SC-CA1 synapse; experiment: NMDAR-mediated fEPSPs at the SC-CA1 synapse; set-up: species or system rat
[11] = Rat pharmacokinetics, single oral administration; assay type: in vivo; conditions: p.o., 3 mg/kg
rats [12] = experiment: Fluoro-Jade C staining of rat brain; assay type: in vivo
[13] = test system: EPSCNMDA/EPSCAMPA at SC-CA1 synapses; conditions: 10 μM
rats [14] = experiment: Sleep-wake electroencephalography; assay type: in vivo; conditions: rat, p.o., 10 mg/kg
[15] = In vitro fraction unbound in rat plasma; assay type: in vitro ADME
mGlu1,2,3,4,6,7,8 = experiment: mGlu subtype selectivity screening; assay type: cell-based, rat; conditions: 10 μM; shift of agonist concentration response curve
Outline: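 Selectivity across mGlu subtypes: mGlu1 was tested by calcium flux in HEK293 cells stably expressing rat mGlu1. mGlu2, 3, 4, 6, 7 and 8 were each tested by thallium flux through GIRK channels in HEK-293-GIRK cells expressing that subtype.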

rats [16] = experiment: Novel object recognition; assay type: in vivo; conditions: rat, 1-10 mg/kg, 30 min prior to exposure; significant at 3 and 10 mg/kg
[17] = Biotransformation in rat hepatocytes; assay type: in vitro ADME; conditions: multiple oxidative pathways
[18] = Satellite PK for Fluoro-Jade studies, repeat oral dosing; assay type: in vivo; conditions: rat, 120 mg/kg p.o. once-daily for 4 days, 75% PEG 400 in water
Outline: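 Non-fasted male Sprague Dawley rats received 120 mg/kg orally once daily for 4 days in aqueous PEG 400 vehicle. Serial blood samples were taken at 3, 7 and 24 hr post-dose on day 1 and day 4. Plasma concentrations were quantified by LC-MS/MS.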

rats [19] = experiment: MK-801-induced hyperlocomotion; assay type: in vivo; conditions: rat, p.o.
Outline: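 Male Sprague Dawley rats in an open-field photobeam chamber received vehicle or test compound (10-100 mg/kg, oral, 20% β-cyclodextrin, 3 ml/kg) at t = 30, then MK-801 (0.2 mg/kg s.c. in saline) at t = 60 min. Activity was recorded 60 min more as beam breaks per 5-min bin. AUC from 60 to 120 min gave total ambulations; percent reversal was normalised to vehicle + MK-801; n = 10-12.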

[20] = Brain distribution in vivo after oral administration; conditions: rat, 1.5 hr after single p.o. 3, 10, 30, 100 mg/kg
[21] = Rat pharmacokinetics, single intravenous administration; assay type: in vivo; conditions: i.v., 2.5 mg/kg
rats [22] = experiment: Contextual fear conditioning; assay type: in vivo; conditions: rat, 0.3 - 10 mg/kg, 30 min pretreatment prior to conditioning
Outline: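 Male Sprague Dawley rats (275-300 g) were dosed orally in 20% β-cyclodextrin (3 ml/kg) 30 min before conditioning. In a chamber scented with 10% vanilla extract, they had 2 min habituation, then one 1 s, 0.5 mA shock-context pairing, and returned home after 45 sec. 24 hr later, freezing was scored blind over 2 min 45 sec in the same context without shock or drug.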

[23] = test system: 66 other receptors and ion channels; experiment: Radioligand competition binding panel; conditions: 10 μM
α2A adrenergic receptors = target: T2, α2A adrenergic receptors (Homo sapiens, UniProt P08913); experiment: Radioligand competition binding assay; conditions: read-out: IC50 at α2A adrenergic receptors
T2 sequence (P08913 1-465): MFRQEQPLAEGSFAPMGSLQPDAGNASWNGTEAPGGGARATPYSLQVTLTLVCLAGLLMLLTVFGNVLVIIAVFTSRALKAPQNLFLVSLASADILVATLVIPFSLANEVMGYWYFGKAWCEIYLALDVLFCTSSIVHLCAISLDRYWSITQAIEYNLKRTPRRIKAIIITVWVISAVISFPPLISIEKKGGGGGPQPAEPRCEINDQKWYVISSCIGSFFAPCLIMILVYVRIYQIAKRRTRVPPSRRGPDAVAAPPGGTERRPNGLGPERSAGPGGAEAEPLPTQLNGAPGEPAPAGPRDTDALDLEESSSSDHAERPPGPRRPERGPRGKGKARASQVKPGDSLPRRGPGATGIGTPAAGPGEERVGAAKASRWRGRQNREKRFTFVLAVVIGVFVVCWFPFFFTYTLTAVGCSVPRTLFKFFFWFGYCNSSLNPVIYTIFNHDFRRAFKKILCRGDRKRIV

rat mGlu5 [24] = target: T1, rat mGlu5; experiment: Intracellular Ca2+ mobilization in HEK293A cells stably expressing rat mGlu5; assay type: cell-based; conditions: calcium mobilization
Outline: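 Stably transfected HEK293A cells expressing rat mGlu5. Test compound added first (30 μM in representative traces), then EC20 and EC80 concentrations of glutamate added in sequence; intracellular calcium mobilization traces recorded.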

[25] = operational model of allosterism, pERK1/2
[26] = rat, 3-100 mg/kg, 30 min pretreatment, amphetamine 1 mg/kg s.c.

Sequence of mGlu5 in rat cortical astrocytes (P31424 21-1203): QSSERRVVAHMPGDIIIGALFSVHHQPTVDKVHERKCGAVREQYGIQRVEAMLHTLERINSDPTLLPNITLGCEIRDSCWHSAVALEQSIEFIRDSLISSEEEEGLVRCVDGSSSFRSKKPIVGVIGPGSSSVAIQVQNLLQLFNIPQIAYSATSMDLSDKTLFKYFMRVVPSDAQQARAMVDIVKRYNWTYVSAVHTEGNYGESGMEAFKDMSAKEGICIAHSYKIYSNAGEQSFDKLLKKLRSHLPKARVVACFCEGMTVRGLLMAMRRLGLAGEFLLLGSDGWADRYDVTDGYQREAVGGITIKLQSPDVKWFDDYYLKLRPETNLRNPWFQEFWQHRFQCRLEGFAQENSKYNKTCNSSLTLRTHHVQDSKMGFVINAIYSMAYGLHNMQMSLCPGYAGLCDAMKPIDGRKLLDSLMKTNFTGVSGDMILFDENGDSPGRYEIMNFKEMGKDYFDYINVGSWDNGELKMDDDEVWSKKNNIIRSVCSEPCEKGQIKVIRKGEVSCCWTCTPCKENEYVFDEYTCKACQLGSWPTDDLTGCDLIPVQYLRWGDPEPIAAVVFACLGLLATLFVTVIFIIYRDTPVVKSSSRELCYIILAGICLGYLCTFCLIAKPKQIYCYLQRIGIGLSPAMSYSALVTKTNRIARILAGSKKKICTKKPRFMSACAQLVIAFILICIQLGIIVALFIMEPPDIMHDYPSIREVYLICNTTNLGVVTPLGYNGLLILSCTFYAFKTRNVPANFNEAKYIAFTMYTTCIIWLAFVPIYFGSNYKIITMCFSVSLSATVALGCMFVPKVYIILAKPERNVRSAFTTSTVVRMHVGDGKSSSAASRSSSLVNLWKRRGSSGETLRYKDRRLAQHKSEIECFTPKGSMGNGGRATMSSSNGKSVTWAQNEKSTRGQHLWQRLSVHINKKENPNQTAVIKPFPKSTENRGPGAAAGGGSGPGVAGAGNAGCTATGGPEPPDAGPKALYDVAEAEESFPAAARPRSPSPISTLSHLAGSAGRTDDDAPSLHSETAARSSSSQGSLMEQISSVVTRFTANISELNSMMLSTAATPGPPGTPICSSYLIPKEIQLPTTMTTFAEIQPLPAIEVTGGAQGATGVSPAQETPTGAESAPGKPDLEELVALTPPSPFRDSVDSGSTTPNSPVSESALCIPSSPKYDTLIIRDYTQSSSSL
T1 sequence (P31424 21-1203): as above

C[C@@H]1CC[C@H](c2noc(-c3ccc(F)cn3)n2)CN1C(=O)c1ccc(F)cc1 [5PAM523, reference compound]
effect on NMDA-evoked currents when added alone ([1]; voltage clamp): had no effect
effect on NMDAR currents in the presence of 3 μM DHPG ([1]; voltage clamp): potentiated
behavioral convulsions (Racine scale) (rats [2]; 5PAM523 56.6 mg/kg): induced behavioral convulsions

N[C@H](C(=O)O)c1cc(O)cc(O)c1 [DHPG, reference compound]
fEPSP slope, % of baseline ([3]; 25 μM DHPG for 10 min): 78.9% ± 5.7%
fEPSP slope, % of baseline ([3]; 75 μM DHPG for 10 min): 54.9% ± 5.3%
effect of DHPG on inward currents evoked by NMDA ([1]; voltage clamp, DHPG at different concentrations): concentration-dependent increase in inward currents

Cc1cccc(C#Cc2ccccc2)n1 [MPEP, 2-methyl-6-(phenylethynyl)-pyridine, reference compound]
effect on VU0409551 potentiation of glutamate-induced calcium mobilization ([4]; MPEP 10 μM): blocked

Cc1nc(C#Cc2cccnc2)cs1 [MTEP, reference compound]
effect on reversal of AHL by VU0409551 (rats [5]; data not shown): blocked

O=C(c1ccc(C#Cc2ccccc2)cc1)N1CCC(O)CC1 [VU0092273]
effect on fEPSP slope in response to threshold TBS [6]: significant potentiation

O=C(c1ccc(F)cc1)N1CCc2nc(COc3ccccc3)oc2C1 [VU0409551]
fEPSP slope, % of baseline ([3]; 10 μM VU0409551 plus 25 μM DHPG): 43.7% ± 4.6%
effect on fEPSP slope when applied alone ([3]; VU0409551 alone, transient, returned to baseline within 10 min of washout): slight depression in the fEPSP slope
brain to plasma partition coefficient (Kp) at unrestricted equilibrium ([fup]/[fubr]) ([7]; from in vitro fup and fubr): 1.8
fraction unbound in rat brain (fubr) ([7]; in vitro): 0.04
effect on 3 μM DHPG-induced depolarization or increase in NMDAR response ([1]; current clamp): did not potentiate
effect on NMDA-evoked responses when applied alone ([1]; current clamp): had no effect
effect on NMDA-evoked currents when added alone ([1]; voltage clamp): had no effect
effect on NMDAR currents in the presence of 3 μM DHPG ([1]; voltage clamp): had no effect
amphetamine-induced disruptions in PPI (rats [8]): reversed
total number of trials initiated (male Lister-hooded rats; 60 min pretreatment): no change
proportion of correct responses at a 10 and 20 sec delay (male Lister-hooded rats; 60 min pretreatment (60 mg/kg)): increased
pERK1/2 agonist activity (rat mGlu5 [9]; absence of added glutamate): increased pERK1/2 in the absence of added glutamate; also recorded: robust agonist activity
glutamate-induced phosphorylation of ERK1/2 (rat mGlu5 [9]; mGlu5-expressing cells): potentiated
agonist efficacy τB (rat mGlu5 [9]; [25]): 1.04
cooperativity β with glutamate (rat mGlu5 [9]; [25]): 1.43
behavioral convulsions (rats [2]; repeated once-daily 450 mg/kg over 14 days, data not shown): did not induce behavioral convulsions
effect on NMDAR-fEPSP slope [10]: had no effect
area-under-the-curve from 0-last (AUC0-last) [11]: 2.9 µM·h
oral bioavailability (%F) [11]: 63%
FJC staining (rats [12]; 360 mg/kg, once daily for 1 month, unpublished findings): can induce FJC staining
FJC staining (rats [12]; rat, 120 mg/kg p.o. daily for four consecutive days, 24 hr after last dose): did not induce
effect on EPSCNMDA/EPSCAMPA ratio when applied alone [13]: had no effects
duration of decreased time asleep post-administration (rats [14]): 2 h
fraction unbound in rat plasma (fup) [15]: 0.07
effect at the other mGlu receptor subtypes (mGlu1,2,3,4,6,7,8): no effect; also recorded: did not shift the agonist concentration response curve
intrinsic agonist activity ([4]; cultured rat cortical astrocytes): no intrinsic agonist activity
maximum glutamate response ([4]; rat cortical astrocytes): 79.5%
recognition memory in the novel object recognition task (rats [16]): dose-dependent increase
turnover in rat hepatocytes [17]: moderate turnover
AUC0-last day 1 [18]: 96 µM·h
AUC0-last day 4 [18]: 95 µM·h
minimal effective dose (MED), reversal of MK-801-induced hyperlocomotion (rats [19]; 10-100 mg/kg, 30 min pretreatment, MK-801 0.2 mg/kg s.c.): 10 mg/kg
maximum reversal of MK-801-induced hyperlocomotion (rats [19]; highest dose 100 mg/kg): 49.7%
brain to plasma Kp [20]: 2.3
unbound brain to plasma Kp (Kp,uu) [20]: 1.3
clearance from plasma (CLp) [21]: 33 mL/min/kg
half-life (t1/2) [21]: 3.9 h
volume of distribution at steady-state (Vss) [21]: 9.6 L/kg
acquisition of fear memory assessed 24 hr later (rats [22]): significantly enhanced
activity at 66 other receptors and ion channels [23]: no activity
maximum reversal of amphetamine-induced hyperlocomotion (rats [5]; rat, 3-100 mg/kg): 78.1%
ED50, reversal of amphetamine-induced hyperlocomotion (rats [5]; [26]): 5.9 mg/kg
MED, reversal of amphetamine-induced hyperlocomotion (rats [5]; [26]): 3 mg/kg
EC50 (rats [5]; read-out: in vivo EC50 for reversal of AHL, terminal (1.5 hr) unbound brain concentration, individual animal concentration-efficacy data from all dose groups): 0.097 µM
Emax for reversal of AHL (rats [5]; unbound brain concentration-efficacy analysis): 82%
IC50 (α2A adrenergic receptors): 8.9 µM
intrinsic agonist activity (rat mGlu5 [24]): did not possess intrinsic agonist activity

C[C@@H](NC(=O)c1ccc(C#Cc2cccc(F)c2)cn1)C(C)(C)O [VU0424465, reference compound]
behavioral convulsions (Racine scale) (rats [2]; VU0424465 3 mg/kg): induced behavioral convulsions
FJC-positive neurons in the auditory cortex and adjacent cortical regions (rats [12]; rat, single dose 3 mg/kg i.p., 24 hr after dose): induced cell death
